For one series, the system named is MCF7. Nature of the series: Cytotoxicity against human MCF7 cells after 72 hrs by MTT assay. The conditions noted are these: MCF7, 72 h. Type of series: functional, cell-based. Background: Tetrazolium assays rely on reduction of a dye to a coloured formazan, in cell work by metabolically active cells.
Series [1] relates to HepG2. The experiment in a line: Cytotoxicity against human HepG2 cells after 72 hrs by MTT assay. Type of series: functional, cell-based. The conditions noted are these: HepG2, 72 h.
Series [2] relates to HepG2. Nature of the series: Antitumor activity against human HepG2 cells transfected in nude mouse assessed as tumor growth regression at 20 mg/kg, iv administered from day 9 post-infection every other day for 7 times relative to negative control. It is filed as functional. The gist of the method:
(§1)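 HepG2 xenograft in mice, started 7–14 days after tumor cell inoculation (mice 18–22 g, tumors 140–160 mg). Dosing i.v. every other day, 7 doses, at 10 or 20 mg/kg; sorafenib and vehicle controls given the same way. Tumor dimensions recorded every two days. Growth regression expressed relative to vehicle control.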

Series [3] in a line: Cytotoxicity against human SH-SY5Y cells after 72 hrs by MTT assay. Type of series: functional, cell-based.
Series [4] in a line: Cytotoxicity against human GES-1 cells after 48 hrs by MTT assay. It is filed as cell-based. The conditions noted are these: GES1, 48 h.
In series [5] the test system is HepG2. The experiment in a line: Antitumor activity against human HepG2 cells transfected in nude mouse assessed as tumor growth regression at 10 mg/kg, iv administered from day 9 post-infection every other day for 7 times relative to negative control. Type of series: functional. The procedure, abridged:
as §1

The subject of the next series is DU-145. The experiment in a line: Cytotoxicity against human DU145 cells after 72 hrs by MTT assay. It is filed as functional, cell-based. The conditions noted are these: DU-145, 72 h.
The next series concerns A549. Nature of the series: Cytotoxicity against human A549 cells after 72 hrs by MTT assay. It is filed as functional, cell-based. The settings on record: A549, 72 h.
Series [6] concerns Mus musculus. Nature of the series: Toxicity in nude mouse transfected with human HepG2 cells assessed as decrease in body weight at 20 mg/kg, iv administered from day 9 every other day for 7 times relative to negative control. The arrangement: dose 20 mg/kg, route intravenous. The conditions noted are these: in vivo. Type of series: organism-based. The procedure, abridged:
(§2)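 HepG2 tumor-bearing mice (18–22 g, tumors 140–160 mg, 7–14 days post-inoculation). Dosing i.v. every other day, 7 doses, at 10 or 20 mg/kg; sorafenib and vehicle controls given identically. Body weight recorded every two days; mean change compared with vehicle group.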

Series [7] deals with HepG2. Nature of the series: Cell cycle arrest in human HepG2 cells assessed as decrease in G1 phase accumulation at 2 to 4 uM after 48 hrs by propidium iodide staining-based flow cytometry. Type of series: functional. The gist of the method:
(§3)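 HepG2 seeded 3 × 10⁵/well, 24 h, then exposed to a range of concentrations for 48 h. Cells fixed in ice-cold 70% ethanol ≥24 h, PBS-washed, RNase A treated, PI-stained 30 min at 4 °C in the dark. DNA content by flow cytometry gives G1, S, G2/M and sub-G1 fractions; mean of three independent determinations.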

For series [8], the system named is HepG2. The experiment in a line: Cell cycle arrest in human HepG2 cells assessed as increase in G2/M phase accumulation at 2 to 4 uM after 48 hrs by propidium iodide staining-based flow cytometry. Type of series: functional. The gist of the method:
as §3

Series [9] relates to HepG2. The experiment in a line: Induction of apoptosis in human HepG2 cells assessed as early apoptotic cells at 2 uM after 48 hrs by Annexin V-FITC/propidium iodide staining-based flow cytometry (reference value: 0.86%). It is filed as functional. On the technique in general: A flow cytometer gives signals particle by particle.
The test system of series [10] is HepG2. Nature of the series: Induction of apoptosis in human HepG2 cells assessed as early apoptotic cells at 6 uM after 48 hrs by Annexin V-FITC/propidium iodide staining-based flow cytometry (reference value: 0.86%). It is filed as functional.
Series [11] concerns HepG2. The experiment in a line: Cell cycle arrest in human HepG2 cells assessed as increase in sub G1 phase accumulation after 48 hrs by propidium iodide staining-based flow cytometry. Type of series: functional. The procedure, abridged:
as §3

Series [12] deals with HepG2. The experiment in a line: Cell cycle arrest in human HepG2 cells assessed as increase in S phase accumulation at 2 to 4 uM after 48 hrs by propidium iodide staining-based flow cytometry. Type of series: functional. The procedure, abridged: as §3
The subject of series [13] is HepG2. Nature of the series: Induction of apoptosis in human HepG2 cells assessed as late apoptotic cells at 4 uM after 48 hrs by Annexin V-FITC/propidium iodide staining-based flow cytometry (reference value: 2.13%). It is filed as functional.
In series [14] the test system is HepG2. The experiment in a line: Induction of apoptosis in human HepG2 cells assessed as early apoptotic cells at 4 uM after 48 hrs by Annexin V-FITC/propidium iodide staining-based flow cytometry (reference value: 0.86%). It is filed as functional.
In series [15] the test system is Mus musculus. Nature of the series: Toxicity in nude mouse transfected with human HepG2 cells assessed as change in body weight at 10 mg/kg, iv administered from day 9 every other day for 7 times relative to negative control. Type of series: organism-based. The arrangement: dose 10 mg/kg, route intravenous. The settings on record: in vivo. The gist of the method:
as §2

Series [16] concerns HepG2. The experiment in a line: Induction of apoptosis in human HepG2 cells assessed as late apoptotic cells at 6 uM after 48 hrs by Annexin V-FITC/propidium iodide staining-based flow cytometry (reference value: 2.13%). It is filed as functional.
Series [17] concerns HepG2. Nature of the series: Cell cycle arrest in human HepG2 cells assessed as increase in G2/M phase accumulation after 48 hrs by propidium iodide staining-based flow cytometry. It is filed as functional. The gist of the method:
as §3

Series [18] relates to HepG2. Nature of the series: Cell cycle arrest in human HepG2 cells assessed as increase in S phase accumulation after 48 hrs by propidium iodide staining-based flow cytometry. Type of series: functional. The gist of the method:
as §3

Series [19] concerns HepG2. Nature of the series: Induction of apoptosis in human HepG2 cells after 48 hrs by Annexin V-FITC/propidium iodide staining-based flow cytometry. It is filed as functional, cell-based.
For series [20], the system named is HepG2. Nature of the series: Induction of apoptosis in human HepG2 cells assessed as late apoptotic cells at 2 uM after 48 hrs by Annexin V-FITC/propidium iodide staining-based flow cytometry (reference value: 2.13%). Type of series: functional.

Here are results for 14 compounds from ChEMBL document CHEMBL2417464, “Design and synthesis of novel quinazoline nitrogen mustard derivatives as potential therapeutic agents for cancer” (Eur J Med Chem, 2013).

Each structure is given as a SMILES string. pIC50: −log10 of the molar value. Activity calls are given as the source filed them. No cut-off for these calls is given here. Some results are limits rather than exact numbers.

The pIC50 is the negative decadic logarithm of the IC50, by convention in mol/L. Low readings indicate a high IC50, high ones a low IC50. Turning to `CNC(=O)c1cc(Oc2ccc(NC(=O)Nc3ccc(Cl)c(C(F)(F)F)c3)cc2)ccn1` [SORAFENIB], the pIC50 in the series on MCF7 was 4.95; in the series with HepG2 [1], 5.07; in [3], 4.71; in [4], 4.80; in the series with DU-145, 4.60; in the series on A549, 4.56. Further, the TGI entry in the series with HepG2 [2] and with HepG2 [5] was “Active” each time. In the series on Mus musculus [6], the Activity result is “Toxic”.

Regarding `COc1cc2ncnc(Nc3cccc(N(CCCl)CCCl)c3)c2cc1O`, the pIC50 was 4.17 in the series with MCF7; 4.63 in the series with HepG2 [1]; 4.67 in series [3]; 4.38 in the series on DU-145; 4.48 in the series with A549.

`COc1cc2ncnc(Nc3cccc(N(CCCl)CCCl)c3)c2cc1OCCCN1CCOCC1`: the negative-log IC50 (pIC50) was 4.98 in the series on MCF7; 5.51 in the series with HepG2 [1]; 5.07 in series [3]; 4.70 with DU-145; 5.17 in the series with A549. Moreover, the outcome with HepG2 [7], in the series with HepG2 [8] and in the series on HepG2 [12] was Active. Besides, the Activity in the series on HepG2 [9] is 4.58%; in the series with HepG2 [10], 17.9%; in the series on HepG2 [11] it was “Dose-dependent effect”; in the series on HepG2 [13], 32.13%; with HepG2 [14], 9.26%; in the series on Mus musculus [15], “Non-toxic”. Also, the Activity was 57.7% with HepG2 [16]; “Dose-dependent effect” in the series on HepG2 [17]; “Dose-dependent effect” with HepG2 [18]; “Dose-dependent effect” in the series with HepG2 [19]; “Toxic” with Mus musculus [6]; 6.64% in the series with HepG2 [20]. Besides, the inhibition in vivo at 20 mg/kg in the series on HepG2 [2] (HepG2, 216 h, read-out: TGI) was found to be 47.3%. Moreover, in the series with HepG2 [5] (HepG2, 216 h, read-out: TGI), the inhibition in vivo at 10 mg/kg came to 26.5%.

For `COc1cc2ncnc(Nc3ccc(N(CCCl)CCCl)cc3)c2cc1OCCCN1CCOCC1`, the pIC50 was 4.26 in the series with MCF7; 4.91 in the series on HepG2 [1]; 4.68 in series [3]; 4.77 in the series with DU-145; 4.56 with A549.

With `COc1cc2ncnc(Nc3ccccc3N(CCCl)CCCl)c2cc1OC(C)=O`, the pIC50 in the series on MCF7 is 4.24; with HepG2 [1], 4.32; in series [3], 4.55; with DU-145 it was 4.00; in the series with A549, 4.20.

With `COc1cc2ncnc(Nc3cccc(N(CCCl)CCCl)c3)c2cc1OC`, the negative logarithm of the IC50 (pIC50) in the series on MCF7 was < 4.00; in the series on HepG2 [1] it was 4.76; in series [3], 4.91; with DU-145 it was < 4.00; in the series with A549, < 4.00.

Turning to `COCCOc1cc2ncnc(Nc3cccc(N(CCCl)CCCl)c3)c2cc1OCCOC`, the pIC50 with MCF7 is < 4.00; in the series on HepG2 [1], 4.48; in [3], 4.77; in the series with DU-145, < 4.00; with A549 it was 4.11.

As for `COc1cc2ncnc(Nc3ccc(N(CCCl)CCCl)cc3)c2cc1O`, the pIC50 is 4.38 in the series on MCF7; 4.33 in the series on HepG2 [1]; 4.36 in series [3]; 4.12 with DU-145; 4.27 with A549.

Consider `COc1cc2ncnc(Nc3ccccc3N(CCCl)CCCl)c2cc1OC`, for which the pIC50 is 4.05 in the series with MCF7; 4.11 in the series with HepG2 [1]; 4.65 in [3]; < 4.00 in the series on DU-145; 4.09 in the series on A549.

Turning to `COCCOc1cc2ncnc(Nc3ccccc3N(CCCl)CCCl)c2cc1OCCOC`, the pIC50 is 4.01 with MCF7; 4.95 in the series on HepG2 [1]; 4.34 in series [3]; < 4.00 in the series with DU-145; 4.48 in the series on A549.

For `COCCOc1cc2ncnc(Nc3ccc(N(CCCl)CCCl)cc3)c2cc1OCCOC`, the pIC50 in the series on MCF7 is < 4.00; in the series on HepG2 [1] it was 4.07; in series [3] it was 4.88; with DU-145, < 4.00; with A549, < 4.00.

As for `COc1cc2ncnc(Nc3cccc(N(CCCl)CCCl)c3)c2cc1OC(C)=O`, the pIC50 is 4.40 with MCF7; 4.54 in the series with HepG2 [1]; 4.62 in series [3]; 4.67 in the series on DU-145; 4.41 in the series on A549.

Take `COc1cc2ncnc(Nc3ccc(N(CCCl)CCCl)cc3)c2cc1OC(C)=O`: the pIC50 was 4.54 with MCF7; 4.33 in the series on HepG2 [1]; 4.76 in series [3]; 4.31 with DU-145; 4.54 in the series on A549.

Consider `COc1cc2ncnc(Nc3ccc(N(CCCl)CCCl)cc3)c2cc1OC`, for which the pIC50 with MCF7 is 4.29; with HepG2 [1], 4.52; in series [3] it was 5.13; in the series with DU-145 it was < 4.00; in the series with A549, < 4.00.
